According to ChEMBL document CHEMBL3608275, “Synthesis, nicotinic acetylcholine receptor binding, in vitro and in vivo pharmacology properties of 3'-(substituted pyridinyl)-deschloroepibatidine analogs” (Bioorg Med Chem, 2015):

What was measured:
[1] = biological target: T1, Neuronal acetylcholine receptor; alpha4/beta2 (Rattus norvegicus, UniProt P09483+P12390); experiment: Displacement of [3H]-epibatidine from alpha4beta2 nAChR in rat cerebral cortex homogenates after 4 hrs by liquid scintillation counting; format: tissue-based
Mus musculus [2] = experiment: Antinociceptive activity in mouse assessed as maximum latency at 10 mg/kg, administered as intratracheally after 5 mins by tail-flick assay; format: functional
Mus musculus [3] = experiment: Antinociceptive activity in mouse assessed as jumping or licking of paw behavior at 10 mg/kg, sc after 5 mins by hot-plate test; format: functional
Mus musculus [4] = experiment: Antinociceptive activity in sc dosed mouse assessed as reduction of body rectal temperature; format: functional
Mus musculus [5] = experiment: Antinociceptive activity in sc dosed mouse assessed as spontaneous locomotor activity measured for 10 mins; format: functional
Mus musculus [6] = experiment: Antinociceptive activity in intratracheally dosed mouse assessed as inhibition of nicotine-induced antinociception after 5 mins by tail-flick assay; format: functional
Mus musculus [7] = experiment: Antinociceptive activity in mouse assessed as inhibition of nicotine-induced antinociception at 1000 ug/kg, sc after 5 mins by hot-plate test; format: functional
[8] = biological target: T2, Neuronal acetylcholine receptor; alpha4/beta2 (Rattus norvegicus) (UniProt P09483+P12390); experiment: Agonist activity at rat alpha4beta2 nAChR expressed in Xenopus laevis oocytes assessed as mean current response at 100 uM by two-electrode voltage clamp electrophysiology assay relative to acetylcholine; format: cell-based
[9] = biological target: T3, Neuronal acetylcholine receptor; alpha3/beta4 (Rattus norvegicus) (UniProt P04757+P12392); experiment: Agonist activity at rat alpha3beta4 nAChR expressed in Xenopus laevis oocytes assessed as mean current response at 100 uM by two-electrode voltage clamp electrophysiology assay relative to acetylcholine; format: cell-based
[10] = biological target: Neuronal acetylcholine receptor subunit alpha-7 (Rattus norvegicus) (UniProt Q05941); experiment: Agonist activity at rat alpha7 nAChR expressed in Xenopus laevis oocytes assessed as mean current response at 100 uM by two-electrode voltage clamp electrophysiology assay relative to acetylcholine; format: cell-based
[11] = biological target: T1, Neuronal acetylcholine receptor; alpha4/beta2; experiment: Antagonist activity at rat alpha4beta2 nAChR expressed in Xenopus laevis oocytes assessed as inhibition of acetylcholine-induced mean current response by two-electrode voltage clamp electrophysiology assay; format: cell-based
Method in brief: (§1)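 Rat nAChRs in Xenopus oocytes under two-electrode voltage clamp. […] IC50 is taken from concentration-inhibition curves.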

[12] = biological target: Neuronal acetylcholine receptor; alpha3/beta4 (Rattus norvegicus, UniProt P04757+P12392); experiment: Antagonist activity at rat alpha3beta4 nAChR expressed in Xenopus laevis oocytes assessed as inhibition of acetylcholine-induced mean current response by two-electrode voltage clamp electrophysiology assay; format: cell-based; method in brief: as §1
[13] = biological target: Neuronal acetylcholine receptor subunit alpha-7 (Rattus norvegicus, UniProt Q05941); experiment: Antagonist activity at rat alpha7 nAChR expressed in Xenopus laevis oocytes assessed as inhibition of acetylcholine-induced mean current response by two-electrode voltage clamp electrophysiology assay; format: cell-based; method in brief: as §1
[14] = biological target: Neuronal acetylcholine receptor subunit alpha-7 (Rattus norvegicus) (UniProt Q05941); experiment: Antagonist activity at rat alpha7 nAChR expressed in Xenopus laevis oocytes assessed as inhibition of acetylcholine-induced mean current response by measuring remaining current at 100 uM by two-electrode voltage clamp electrophysiology assay relative to control; values are per cent of control
[15] = biological target: T2, Neuronal acetylcholine receptor; alpha4/beta2 (Rattus norvegicus); experiment: Antagonist activity at rat alpha4beta2 nAChR expressed in Xenopus laevis oocytes assessed as inhibition of acetylcholine-induced mean current response by measuring remaining current at 100 uM by two-electrode voltage clamp electrophysiology assay relative to control; values are per cent of control
[16] = biological target: T3, Neuronal acetylcholine receptor; alpha3/beta4 (Rattus norvegicus); experiment: Antagonist activity at rat alpha3beta4 nAChR expressed in Xenopus laevis oocytes assessed as inhibition of acetylcholine-induced mean current response by measuring remaining current at 100 uM by two-electrode voltage clamp electrophysiology assay relative to control; values are per cent of control
Mus musculus [17] = experiment: Antinociceptive activity in intratracheally dosed mouse assessed as maximum latency after 5 mins by tail-flick assay; conditions: inhaled or nasal
Mus musculus [18] = experiment: Antinociceptive activity in sc dosed mouse assessed as jumping or licking of paw behavior after 5 mins by hot-plate test
Mus musculus [19] = experiment: Antinociceptive activity in mouse assessed as reduction of body rectal temperature at 10 mg/kg, sc; format: functional; set-up: scale not given: the % may be the effect or the level left
Mus musculus [20] = experiment: Antinociceptive activity in mouse assessed as spontaneous locomotor activity at 10 mg/kg, sc measured for 10 mins; format: functional
Mus musculus [21] = experiment: Antinociceptive activity in mouse assessed as inhibition of nicotine-induced antinociception at 10000 ug/kg, sc after 5 mins by hot-plate test; format: functional
Mus musculus [22] = experiment: Antinociceptive activity in sc dosed mouse assessed as inhibition of nicotine-induced antinociception after 5 mins by hot-plate test; format: functional

Chain of Neuronal acetylcholine receptor subunit alpha-7 (Rattus norvegicus) (Q05941 whole entry): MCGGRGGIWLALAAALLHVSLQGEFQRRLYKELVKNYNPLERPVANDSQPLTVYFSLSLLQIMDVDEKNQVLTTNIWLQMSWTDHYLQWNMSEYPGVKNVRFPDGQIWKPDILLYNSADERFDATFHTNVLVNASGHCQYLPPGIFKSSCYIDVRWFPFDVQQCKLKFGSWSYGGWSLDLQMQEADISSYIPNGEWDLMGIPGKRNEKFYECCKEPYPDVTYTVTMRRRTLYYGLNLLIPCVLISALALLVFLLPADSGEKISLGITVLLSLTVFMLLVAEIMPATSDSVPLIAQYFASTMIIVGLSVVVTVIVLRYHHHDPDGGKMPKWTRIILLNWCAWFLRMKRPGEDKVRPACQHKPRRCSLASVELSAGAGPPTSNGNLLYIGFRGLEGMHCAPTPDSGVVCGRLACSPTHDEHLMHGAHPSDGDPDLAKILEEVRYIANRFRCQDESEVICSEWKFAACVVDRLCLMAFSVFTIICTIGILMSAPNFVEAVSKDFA
Chain of Neuronal acetylcholine receptor subunit alpha-7 (Q05941 whole entry): as above
Chain of Neuronal acetylcholine receptor; alpha3/beta4 (P04757 whole entry): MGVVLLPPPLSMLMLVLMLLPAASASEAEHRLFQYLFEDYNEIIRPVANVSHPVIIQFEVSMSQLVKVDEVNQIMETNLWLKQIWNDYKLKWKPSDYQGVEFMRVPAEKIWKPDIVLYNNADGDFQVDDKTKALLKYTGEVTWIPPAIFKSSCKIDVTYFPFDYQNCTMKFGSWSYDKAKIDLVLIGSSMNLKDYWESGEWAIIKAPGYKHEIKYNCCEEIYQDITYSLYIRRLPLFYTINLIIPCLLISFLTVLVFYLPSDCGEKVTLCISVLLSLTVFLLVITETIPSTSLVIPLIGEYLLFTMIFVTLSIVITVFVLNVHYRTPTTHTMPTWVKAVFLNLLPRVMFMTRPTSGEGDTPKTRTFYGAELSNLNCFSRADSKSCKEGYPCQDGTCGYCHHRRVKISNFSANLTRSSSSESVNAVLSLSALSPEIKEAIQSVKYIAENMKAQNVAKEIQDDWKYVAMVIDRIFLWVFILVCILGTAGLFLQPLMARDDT
Chain of Neuronal acetylcholine receptor; alpha3/beta4 (P12392 whole entry): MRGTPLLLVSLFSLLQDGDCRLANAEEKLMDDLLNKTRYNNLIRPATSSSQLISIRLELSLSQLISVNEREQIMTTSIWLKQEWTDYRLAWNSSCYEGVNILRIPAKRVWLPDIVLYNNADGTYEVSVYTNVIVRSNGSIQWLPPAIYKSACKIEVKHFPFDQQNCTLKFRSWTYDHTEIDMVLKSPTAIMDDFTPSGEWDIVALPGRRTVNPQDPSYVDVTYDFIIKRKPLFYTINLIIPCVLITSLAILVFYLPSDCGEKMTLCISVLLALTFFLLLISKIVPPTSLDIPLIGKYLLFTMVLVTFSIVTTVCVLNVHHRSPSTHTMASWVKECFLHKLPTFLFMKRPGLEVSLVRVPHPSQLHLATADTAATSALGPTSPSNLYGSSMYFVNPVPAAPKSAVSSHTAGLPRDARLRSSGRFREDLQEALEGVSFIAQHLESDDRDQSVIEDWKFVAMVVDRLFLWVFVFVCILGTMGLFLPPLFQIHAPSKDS
T1 sequence (P09483 whole entry): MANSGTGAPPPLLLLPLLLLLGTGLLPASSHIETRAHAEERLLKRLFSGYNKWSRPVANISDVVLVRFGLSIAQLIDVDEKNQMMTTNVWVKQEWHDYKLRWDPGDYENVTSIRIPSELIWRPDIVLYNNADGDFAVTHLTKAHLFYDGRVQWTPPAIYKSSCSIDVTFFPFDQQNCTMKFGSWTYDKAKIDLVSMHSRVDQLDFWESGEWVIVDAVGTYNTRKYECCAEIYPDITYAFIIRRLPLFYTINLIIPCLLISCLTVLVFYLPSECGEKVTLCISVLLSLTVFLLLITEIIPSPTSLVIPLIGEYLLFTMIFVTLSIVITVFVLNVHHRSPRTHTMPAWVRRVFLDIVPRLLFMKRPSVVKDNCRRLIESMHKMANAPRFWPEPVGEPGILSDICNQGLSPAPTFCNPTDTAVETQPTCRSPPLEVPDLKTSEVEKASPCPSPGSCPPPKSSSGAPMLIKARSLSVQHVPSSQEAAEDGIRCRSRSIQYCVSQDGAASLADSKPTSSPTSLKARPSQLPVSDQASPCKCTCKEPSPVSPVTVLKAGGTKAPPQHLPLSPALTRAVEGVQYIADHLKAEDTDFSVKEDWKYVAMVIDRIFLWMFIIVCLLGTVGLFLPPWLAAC
T1 sequence (P12390 whole entry): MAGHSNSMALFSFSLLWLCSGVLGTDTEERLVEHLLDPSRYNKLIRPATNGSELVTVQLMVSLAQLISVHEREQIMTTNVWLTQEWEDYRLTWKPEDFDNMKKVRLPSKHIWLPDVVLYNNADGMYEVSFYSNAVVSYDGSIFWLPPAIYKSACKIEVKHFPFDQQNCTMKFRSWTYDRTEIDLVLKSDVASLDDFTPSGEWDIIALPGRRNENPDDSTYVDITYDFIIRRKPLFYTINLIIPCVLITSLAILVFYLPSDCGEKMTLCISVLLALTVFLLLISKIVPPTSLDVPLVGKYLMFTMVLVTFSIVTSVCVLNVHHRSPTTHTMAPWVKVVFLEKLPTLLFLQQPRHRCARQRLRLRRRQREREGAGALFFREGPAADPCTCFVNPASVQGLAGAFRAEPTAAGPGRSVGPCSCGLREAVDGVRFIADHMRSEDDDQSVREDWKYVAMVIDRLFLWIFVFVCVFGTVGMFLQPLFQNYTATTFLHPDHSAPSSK

Row | Compound | Ki [1] [nM] | Activity (Mus musculus [2]) [%] | Activity (Mus musculus [3]) [%] | ED50 (Mus musculus [4]) [mg/kg] | ED50 (Mus musculus [5]) [mg/kg] | AD50 (Mus musculus [6]) [mg/kg] | inhibition in vivo at 1 mg/kg (Mus musculus [7]) [%] | Activity [8] [%] | Activity [9] [%] | Activity [10] [%] | IC50 [11] [µM] | IC50 [12] [µM] | IC50 [13] [µM] | residual activity [14] [%] | residual activity [15] [%] | residual activity [16] [%] | also measured
1 | Fc1cc(-c2cncc([C@H]3C[C@H]4CC[C@H]3N4)c2)ccn1 (racemic) | 0.18 | 13 | 34 | 5.2 | 1.78 | 0.0012 | 46 | 0 | 9.5 | 5.7 | 2.9 | 23 | 233 | 90 | 8.1 | 18 | 
2 | c1cc(-c2cncc([C@H]3C[C@H]4CC[C@H]3N4)c2)ccn1 (racemic) | 0.22 | 7 | 4 | 5 | 1.76 | 0.039 | 20 | 1 | 9.5 | 8.1 | 7.1 | 23 | 179 | 69 | 3.9 | 11 | 
3 | Clc1ccc([C@H]2C[C@H]3CC[C@H]2N3)cn1 |  |  |  | 0.004 | 0.001 |  |  | 131 | 97 | 150 |  |  |  |  |  |  | ED50 (Mus musculus [17]): 0.006 mg/kg; ED50 (Mus musculus [18]): 0.004 mg/kg
4 | Nc1ccc(-c2cncc([C@H]3C[C@H]4CC[C@H]3N4)c2)cn1 (racemic) | 0.9 | 3 | 14 |  |  | 0.0015 |  | 0 | 0 | 7 |  |  |  | 46 | 5.7 | 5.4 | Activity (Mus musculus [19]): 0%; Activity (Mus musculus [20]): 20%; inhibition in vivo at 10 mg/kg (Mus musculus [21]): 50%
5 | Clc1ccc(-c2cncc([C@H]3C[C@H]4CC[C@H]3N4)c2)cn1 (racemic) | 0.12 | 8 | 17 | 5.5 | 0.56 | 0.0005 | 10 | 0 | 3.1 | 4.8 | 2.7 | 24 | 66 | 38 | 4.8 | 12 | 
6 | Fc1ccc(-c2cncc([C@H]3C[C@H]4CC[C@H]3N4)c2)cn1 (racemic) | 0.13 | 10 | 10 | 2.78 | 0.69 | 0.002 | 10 | 0 | 5.5 | 0 | 1.3 | 33 | 60 | 36 | 7.9 | 41 | 
7 | Nc1cc(-c2cncc([C@H]3C[C@H]4CC[C@H]3N4)c2)ccn1 (racemic) | 0.38 | 1 | 5 |  |  | 0.001 | 32 | 0 | 1.2 | 12 |  |  |  | 44 | 5.2 | 4.2 | Activity (Mus musculus [19]): 0%; Activity (Mus musculus [20]): 20%
8 | CN1CCC[C@H]1c1cccnc1 [NICOTINE] |  |  |  | 1 | 0.5 |  |  | 40 | 37 | 43 |  |  |  |  |  |  | ED50 (Mus musculus [17]): 1.3 mg/kg; ED50 (Mus musculus [18]): 0.65 mg/kg
9 | c1cnc2cc3c(cc2n1)[C@@H]1CNC[C@H]3C1 [VARENICLINE] |  | 11 | 10 | 2.8 | 2.1 | 0.0002 |  | 13 | 66 | 74 |  |  |  |  |  |  | AD50 (Mus musculus [22]): 0.47 mg/kg
10 | COc1cc(-c2cncc([C@H]3C[C@H]4CC[C@H]3N4)c2)ccn1 (racemic) | 0.094 | 14 | 50 | 10 |  | 0.0003 |  | 0 | 6.1 | 16 | 1.2 | 13 | 114 | 47 | 4 | 7.2 | AD50 (Mus musculus [22]): 0.9 mg/kg
11 | Clc1cc(-c2cncc([C@H]3C[C@H]4CC[C@H]3N4)c2)ccn1 (racemic) | 0.29 | 10 | 30 | 6.2 | 1.6 | 0.11 | 36 | 0 | 6.5 | 8.1 | 11 | 20 | 97 | 47 | 5.7 | 10 | 
12 | COc1ccc(-c2cncc([C@H]3C[C@H]4CC[C@H]3N4)c2)cn1 (racemic) | 0.27 | 8 | 17 | 5.5 | 0.56 | 0.0005 | 10 | 0 | 2.4 | 1.2 | 1.8 | 8.2 | 30 | 18 | 4.5 | 8.4 | 
13 | c1cncc(-c2cncc([C@H]3C[C@H]4CC[C@H]3N4)c2)c1 (racemic) | 0.81 | 3 | 14 | 7 | 3 | 0.00068 |  | 0 | 4.5 | 5.8 | 6.4 | 22 | 117 | 59 | 5.3 | 14 | AD50 (Mus musculus [22]): 2 mg/kg
